ChEMBL document CHEMBL5674882, “Benzolactam-related compounds promote apoptosis of HIV-infected human cells via protein kinase C-induced HIV latency reversal” (J Biol Chem, 2019)
Activity calls are given as the source filed them. No cut-off for these calls is given here.

Key:
[1] = tested on: ACH-2 cell line; test: Induction of apoptosis in human ACH-2 cells at 1 uM after 48 hrs by PI/annexin-V staining based flow cytometry; type: functional
[2] = Toxicity in human CD4+ T-cells assessed as increase in ratio of CD69+ cells incubated for 24 hrs by flow cytometry; type: cell-based; settings: cd4+ t cell
Summary of the method: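 Primary CD4+ T-cells from healthy donors treated with drug for 24 h. Cells stained with anti-CD25 and anti-CD69 antibodies (plus CD3, CD4, HLA-DR) for 30 min on ice, then marker-positive proportions quantified by flow cytometry.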

[3] = tested on: U1; test: Induction of apoptosis in human U1 cells at 1 uM incubated for 48 hrs by propidium iodide/annexin-V staining based flow cytometry (reference value: 3.16%); type: functional
[4] = tested on: ACH-2 cell line; test: Induction of apoptosis in human ACH-2 cells at 1 uM incubated for 48 hrs by propidium iodide/annexin-V staining based flow cytometry (reference value: 3.16%); type: functional
[5] = tested on: J-Lat 6.3; test: Induction of apoptosis in human J-Lat 6.3 cells at 1 uM incubated for 48 hrs by propidium iodide/annexin-V staining based flow cytometry (reference value: 3.16%); type: functional
[6] = Toxicity in human CD4+ T-cells assessed as elevation of supernatant cytokine concentrations of IL-5 incubated for 24 hrs by bead-based immunoassay; settings: cd4+ t cell
Summary of the method: (§1)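 Purified CD4+ T-cells from healthy donors treated 24 h with 1 μm drug, 1 μm JQ1, or the combination. IL-2, IL-5, IL-6, IL-13, TNFα and IFN-γ in supernatants measured by flow-cytometry bead-based Th1/Th2 immunoassay. Run in duplicate.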

[7] = Toxicity in human U-937 cells assessed as reduction in cell viability after 48 hrs by WST8 assay; type: cell-based
Summary of the method: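 Parental, uninfected lines (A3.01 for ACH-2, U937 for U1) at 5 × 10^5 cells/ml cultured with or without drug. Viable cells read at 48 h (day 2) and expressed as % of untreated control. CC50 taken as the concentration lowering viability by 50%.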

[8] = tested on: U1; test: Induction of apoptosis in human U1 cells assessed as caspase-3 activation at 1 uM incubated for 24 hrs by flow cytometry (reference value: 1.86%); type: functional
Summary of the method: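 Cells fixed in 1% paraformaldehyde, permeabilized, stained 30 min on ice with anti-active caspase-3 mAb, and analysed by flow cytometry. Three independent experiments.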

[9] = tested on: ACH-2 cell line; test: Induction of apoptosis in human ACH-2 cells assessed as cleaved-PARP level at 1 uM incubated for 24 hrs by flow cytometry (reference value: 1.64%); type: functional
Summary of the method: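 Cells fixed, permeabilized, stained on ice with anti-cleaved PARP (Asp-214) mAb; % cleaved-PARP cells by flow cytometry. Means ± S.D. of three independent experiments.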

[10] = target: T1, Protein kinase C (PKC) (Homo sapiens) (UniProt O94806+P41743+P17252+P05129+Q05655+P05771+Q05513+Q02156+P24723+Q15139+Q04759); test: Activation of PKC CD4+ T-cells purified from HIV-infected patient assessed as increase in transcription of HIV mRNA at 1 uM incubated for 24 hrs by qRT-PCR method; type: cell-based; settings: CD4+ T cell, filed as activator
Summary of the method: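 CD4+ T-cells purified from PBMC of eight cART-treated HIV+ patients (cART ≥5 years, plasma viral load <20 copies/ml), plated at 2.5 × 10^6 cells/ml and treated 24 h. Total RNA extracted; HIV RNA quantified by qRT-PCR against a plasmid standard curve, normalized per ng input RNA, and expressed as fold over untreated cells. Medians of eight individuals; Mann-Whitney U test.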

[11] = tested on: ACH-2 cell line; test: Induction of apoptosis in human ACH-2 cells at 1 uM incubated for 48 hrs after pre-incubated for 2 hrs with 20 uM caspase inhibitor Q-VD-Oph by propidium iodide/annexin-V staining based flow cytometry; type: functional, cell-based
Summary of the method: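 ACH-2 or U1 cells pretreated 2 h with 20 µM pan-caspase inhibitor Q-VD-Oph, then exposed to 1 µM compound for 48 h. Annexin-V/PI staining by flow cytometry; apoptotic proportions compared with and without Q-VD-Oph. Mean ± S.D.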

[12] = target: T1, Protein kinase C (PKC) (Homo sapiens); test: Synergistic activation of PKC in human U1 cells infected with latent HIV-1 assessed as reversal of HIV-1 latency by measuring increase in p24 antigen level at 50 nM incubated for 48 hrs in presence of 100 nM JQ1 by chemiluminescent enzyme immunoassay relative to compound alone; type: cell-based; settings: filed as activator
Summary of the method: (§2)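 U1 cells at 5 × 10^5 cells/ml incubated 48 h with test agent alone or plus 100 nm JQ1. Supernatant p24 antigen quantified by automated immunoassay. Fold reactivation computed versus the same agent without JQ1. Mean ± S.D. of three independent experiments.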

[13] = target: T1, Protein kinase C (PKC) (Homo sapiens); test: Activation of PKC in human J-Lat 10.6 cells infected with latent HIV-1 assessed as reversal of HIV-1 latency by measuring increase of GFP-positive cells at 100 to 400 nM in presence of 200 nM Prostratin incubated for 24 hrs by flow cytometry; type: cell-based; settings: filed as activator, dose 100-400 nM
[14] = target: T1, Protein kinase C (PKC) (Homo sapiens); test: Activation of PKC in human J-Lat 10.6 cells infected with latent HIV-1 assessed as reversal of HIV-1 latency by measuring increase of GFP-positive cells at 400 nM incubated for 24 hrs by flow cytometry; type: cell-based; settings: filed as activator
[15] = target: Protein kinase C (PKC); test: Activation of PKC in human J-Lat 10.6 cells infected with latent HIV-1 assessed as reversal of HIV-1 latency by measuring increase of GFP-positive cells at 1 to 10000 nM incubated for 24 hrs by flow cytometry; type: cell-based
Summary of the method: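 J-Lat 10.6 or J-Lat 6.3 cells (5 × 10^5 cells/ml) incubated 24 h with graded drug concentrations; % GFP-positive cells determined by flow cytometry. Means ± S.D. of three independent experiments.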

[16] = target: T1, Protein kinase C (PKC) (Homo sapiens); test: Synergistic activation of PKC in human J-Lat 10.6 cells infected with latent HIV-1 assessed as reversal of HIV-1 latency by measuring increase of GFP-positive cells at 400 nM in presence of 500 nM JQ1 incubated for 24 hrs by flow cytometry; type: cell-based; settings: filed as activator
Summary of the method: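 J-Lat 10.6 cells at 5 × 10^5 cells/ml treated 24 h alone or with 500 nm JQ1. GFP-positive cells counted by flow cytometry. Fraction affected normalised to PMA response after subtracting the no-drug value. Synergy by Bliss independence (Δfaxy). Mean ± S.D. of three independent experiments.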

[17] = target: T1, Protein kinase C (PKC) (Homo sapiens); test: Synergistic activation of PKC in human U1 cells infected with latent HIV-1 assessed as reversal of HIV-1 latency by measuring increase in p24 antigen level at 25 nM incubated for 48 hrs in presence of 100 nM JQ1 by chemiluminescent enzyme immunoassay relative to compound alone; type: cell-based; settings: filed as activator; summary of the method: as §2
[18] = Toxicity in human CD4+ T-cells assessed as elevation of supernatant cytokine concentrations of IL-13 incubated for 24 hrs in presence of JQ1 by bead-based immunoassay; settings: cd4+ t cell; summary of the method: as §1

Question: For `CCCCCCCCCCc1ccc2c(c1)N(C)[C@@H](C(C)C)C(=O)N[C@H](CO)C2`, which Activity [1] is on record?
Answer: 59.7%

Question: What about the Activity [2] of the same compound?
Answer: Non-Toxic

Question: And the Activity [3]?
Answer: 28.4%

Question: And the Activity [4]?
Answer: 58%

Question: And the Activity [5]?
Answer: 17%

Question: What about the Activity [6] of the same compound?
Answer: Toxic

Question: What about the CC50 at 48 h [7] of the same compound?
Answer: 61.2 µM

Question: And the Activity [8]?
Answer: 7.7%

Question: And the Activity [9]?
Answer: 21.5%

Question: And the Activity [10]?
Answer: Active

Question: And the Activity [11]?
Answer: inactive

Question: And the fold change (FC) [12]?
Answer: 4.5

Question: What about the Activity [13] of the same compound?
Answer: Active

Question: What about the Activity [14] of the same compound?
Answer: 42.2%

Question: What about the EC50 [15] of the same compound?
Answer: 10.6 µM

Question: What about the Activity [16] of the same compound?
Answer: 73.1%

Question: And the fold change (FC) [17]?
Answer: 22.9

Question: What about the Activity [18] of the same compound?
Answer: Non-Toxic
